Columns and labels:
[1] = Cytotoxicity against human CEM/0 CD4+ T cells assessed as reduction in cell viability; format: cell-based, CCRF-CEM
In short: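 Cytostatic readout: CC₅₀ is the compound concentration inhibiting CEM CD4⁺ T-cell proliferation by 50%. Values are the mean ± SD of n = 2−3 independent experiments.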

[2] = Prodrug conversion in human CEM/0 cell extract assessed as NTP formation by RP18-HPLC analysis; format: ADME, tissue-based; details: ccrf-cem
In short: (§1)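 Extract preparation: CEM CD4⁺ T-cells grown in RPMI-1640 to ~3 × 10⁶ cells/mL, washed in cold PB, resuspended at 10⁸ cells/mL, sonicated, clarified at 10,000 rpm and stored at −80 °C. Compounds from 50 mM DMSO stock (diluted to 6.0 mM in DMSO) incubated in the extract. Reactions stopped with THF, put on ice, centrifuged and filtered.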

[3] = Stability of compound in human CEM/0 cell extract assessed as half life by RP18-HPLC analysis; format: ADME, tissue-based, CCRF-CEM; in short: as §1
[4] = Prodrug conversion in human CEM/0 cell extract assessed as gamma-kb-d4TTP formation by RP18-HPLC analysis; format: ADME, tissue-based; details: ccrf-cem; in short: as §1
[5] = Prodrug conversion in human CEM/0 cell extract assessed as d4TDP formation by RP18-HPLC analysis; format: ADME, tissue-based; details: ccrf-cem; in short: as §1
[6] = Prodrug conversion in PBS buffer at pH 7.3 assessed as pig liver esterase-mediated cleavage of ketobenzyl-residue measured over 800 hrs by HPLC analysis; format: ADME, Sus scrofa; details: pH 7.3, 800 h
[7] = system: Human immunodeficiency virus 1; test: Antiviral activity against HIV1 3B infected in human CEM/0 cells assessed as inhibition of virus-induced syncytia cell formation measured after 4 to 5 days by microscopic analysis; format: functional, organism-based; details: Human immunodeficiency virus 1, 3B, CCRF-CEM
In short: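 Syncytium-inhibition assay in wild-type CEM/0 or TK-deficient CEM/TK⁻ cells, ~3 × 10⁵ cells/mL, infected with 100 CCID₅₀/mL HIV-1(III_B) or HIV-2(ROD), with serial compound dilutions. Incubated 4−5 days at 37 °C in humidified CO₂ atmosphere. Giant cells scored microscopically; EC₅₀ is the concentration halving HIV-induced giant cell formation. Values are the mean ± SD of n = 2−3 independent experiments.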

[8] = system: Human immunodeficiency virus 2; test: Antiviral activity against HIV2 ROD infected in human CEM/0 cells assessed as inhibition of virus-induced syncytia cell formation measured after 4 to 5 days by microscopic analysis; details: Human immunodeficiency virus 2, ISOLATE ROD, CCRF-CEM
[9] = Stability in pH 7.3 PBS assessed as pig liver esterase mediated hydrolysis by measuring half life upto 2 hrs by HPLC analysis; format: ADME, Sus scrofa
In short: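 Porcine liver esterase (3 mg/mL in PB) added to compound diluted from a 6.0 mM DMSO/water solution into DMSO and 50 mM phosphate buffer, pH 7.3. Incubated at 37 °C. Timed aliquots snap-frozen in liquid nitrogen, then thawed, sonicated, centrifuged, filtered and analysed by HPLC. t½ calculated as for chemical hydrolysis.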

[10] = system: Human immunodeficiency virus 2; test: Antiviral activity against HIV2 ROD infected in human TK-deficient […] cells assessed as inhibition of viral-induced giant cell formation incubated for 4 to 5 days by microscopy; details: Human immunodeficiency virus 2, ISOLATE ROD
[11] = Chemical stability of compound assessed as half life in PBS at pH 7.3 by RP18-HPLC analysis; format: physicochemical
In short: (§2)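 From 50 mM DMSO stocks, diluted to 1.9 mM hydrolysis solutions in water/DMSO. Reaction started by adding phosphate buffer (50 mM, pH 7.3; 25 mM also stated). Incubated at 37 °C with time-course sampling. Starting material and products (γ-kb-NTP, d4TDP, thymine) followed by analytical rp18 HPLC, from which t½ was calculated.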

[12] = Chemical stability of compound in PBS at pH 7.3 by RP18-HPLC analysis; format: physicochemical; details: buffer; in short: as §2
[13] = Prodrug conversion in human CEM/0 cell extract assessed as d4TTP formation after 96 hrs by HPLC analysis; format: ADME, tissue-based; details: ccrf-cem; in short: as §1
[14] = Stability in human CEM/0 cell extract assessed as parent compound remaining after 98 hrs by HPLC analysis; format: ADME, tissue-based, CCRF-CEM; details: read-out: Stabilty; in short: as §1
[15] = Substrate activity at human DNA polymerase gamma assessed as increase in primer extension incubated at 37 degC for 60 mins and at 80 degC for 3 mins in presence of fluorescent-lebelled dATP, dCTP and dGTP by PAGE analysis; format: ADME; details: 1.05 h, time 63 min
In short: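 Human DNA polymerase γ (4 U) with Cy3-primer/template duplex 0.20 μM in 60 mM Tris-HCl pH 8, 5 mM MgOAc, 1.0 mM DTT, 0.1 mM spermine, 0.01% BSA. Preincubated 5 min at 37 °C without nucleotides, then run 60 min at 37 °C with nucleotides 250 μM, then 80 °C for 3 min. Denaturing 15% PAGE with fluorescence imaging.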

[16] = Prodrug conversion in human CEM/0 cell extract assessed as d4TDP formation after 96 hrs by HPLC analysis; format: ADME, tissue-based; details: ccrf-cem; in short: as §1
[17] = Substrate activity at HIV reverse transcriptase assessed as increase in primer extension incubated at 37 degC for 60 mins and at 80 degC for 3 mins in presence of fluorescent-lebelled dATP, dCTP and dGTP by PAGE analysis; format: ADME; details: human immunodeficiency virus, 1.05 h; time 63 min
[18] = Selectivity index, ratio of CC50 for cytotoxicity against human CEM/0 CD4+ T cells to EC50 for antiviral activity against HIV1 3B infected in human CEM/0 cells; format: toxicity, cell-based; details: read-out: Ratio CC50/EC50
In short: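 Selectivity index from CC₅₀ (50% inhibition of CEM cell proliferation) and EC₅₀ (50% inhibition of HIV-1(III_B)-induced giant cell formation in CEM/0 cells, 4−5 days, microscopy), both mean ± SD of n = 2−3 independent experiments.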

[19] = Stability in human CEM/0 cell extract assessed as parent compound remaining up to 98 hrs by HPLC analysis; format: ADME, tissue-based, CCRF-CEM; details: read-out: Stabilty; in short: as §1
[20] = Substrate activity at HIV reverse transcriptase assessed as increase in primer extension incubated at 37 degC for 15 mins in presence of radiolabeled dATP, dCTP, and dGTP by PAGE analysis; format: ADME; details: human immunodeficiency virus, 0.25 h
In short: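 Template 30-mer annealed to a ³²P-labelled 25-mer primer (95 °C, then cooled to −20 °C over 3 h; 20 mM Tris-HCl pH 7.6, 50 mM NaCl). Reaction: 50 mM Tris-HCl pH 8.6, 10 mM MgCl₂, 40 mM KCl, nucleotides 66 μM, HIV-RT 0.2 U, duplex 0.32 μM. Run 15 min at 37 °C, stopped at 80 °C for 3 min. Resolved on denaturing 15% PAGE and read by phosphorimaging.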

SMILES	CC50 [1] [nM]	Drug metabolism [2]	half-life [3] [h]	Drug metabolism [4]	Drug metabolism [5]	Drug metabolism [6]	EC50 [7] [nM]	EC50 [8] [nM]	half-life [9] [h]	EC50 [10] [nM]	half-life [11] [h]	Stabilty [12]	Drug metabolism [13]	remaining at 98 h [14] [%]	Activity [15]	Drug metabolism [16]	Activity [17]	selectivity ratio [18]	remaining at 98 h [19] [%]	Activity [20]
CCCCCCCCCCCCCCCCCC(=O)Oc1ccc(COP(=O)(OCc2ccc(C(=O)CCCCCCCCCCCCCCCCC)cc2)OP(=O)(O)OP(=O)(O)OC[C@@H]2C=C[C@H](n3cc(C)c(=O)[nH]c3=O)O2)cc1 (stereo not given in full)	28000	Metabolite_Notdetected	2.1	Metabolite_Detected	Metabolite_Detected	Metabolite_Notdetected	420	830	0.167	380	11									
CCCCCCCCC(=O)Oc1ccc(COP(=O)(OCc2ccc(OC(=O)CCCCCCCC)cc2)OP(=O)(O)OP(=O)(O)OC[C@@H]2C=C[C@H](n3cc(C)c(=O)[nH]c3=O)O2)cc1	52000		2.5				310	620		2260	52									
CCCCCCCCCCCCCCCCCC(=O)Oc1ccc(COP(=O)(OCc2ccc(C(=O)CCCCCCCCC)cc2)OP(=O)(O)OP(=O)(O)OC[C@@H]2C=C[C@H](n3cc(C)c(=O)[nH]c3=O)O2)cc1 (stereo not given in full)	35000	Metabolite_Notdetected	7.8	Metabolite_Detected	Metabolite_Detected	Metabolite_Notdetected	580	780	0.167	1100	94									
CCCCCCCCCC(=O)c1ccc(COP(=O)(O)OP(=O)(O)OP(=O)(O)OC[C@@H]2C=C[C@H](n3cc(C)c(=O)[nH]c3=O)O2)cc1			> 30			Metabolite_Notdetected						Stable	Metabolite_Notdetected	89	Not Active	Metabolite_Notdetected	Active			
CCCCCCCCCC(=O)c1ccc(COP(=O)(O)OP(=O)(O)OP(=O)(O)OC[C@H]2O[C@@H](n3cnc4c(N)ncnc43)C[C@@H]2O)cc1	74000					Metabolite_Notdetected	10000	> 10000		> 10000		Stable						7		
CCCCCCCCCCCCCCCCCC(=O)c1ccc(COP(=O)(OCc2ccc(OC(=O)CCCCCC)cc2)OP(=O)(O)OP(=O)(O)OC[C@@H]2C=C[C@H](n3cc(C)c(=O)[nH]c3=O)O2)cc1 (stereo not given in full)	34000	Metabolite_Notdetected	6.9	Metabolite_Detected	Metabolite_Detected	Metabolite_Notdetected	440	1100	0.167	400	109									
CCCCCCCCCC(=O)c1ccc(COP(=O)(OCc2ccc(OC(=O)CCCC)cc2)OP(=O)(O)OP(=O)(O)OC[C@@H]2C=C[C@H](n3cc(C)c(=O)[nH]c3=O)O2)cc1 (stereo not given in full)	25000	Metabolite_Notdetected	1.1	Metabolite_Detected	Metabolite_Detected	Metabolite_Notdetected	370	1200	0.167	2500	43									
CCCCCCCCCCCCCCCCCC(=O)Oc1ccc(COP(=O)(OCc2ccc(OC(=O)CCCC)cc2)OP(=O)(O)OP(=O)(O)OC[C@@H]2C=C[C@H](n3cc(C)c(=O)[nH]c3=O)O2)cc1 (stereo not given in full)	33000						120	100		540	50									
CCCCCCCCCCCCCCCCCC(=O)c1ccc(COP(=O)(O)OP(=O)(O)OP(=O)(O)OC[C@@H]2C=C[C@H](n3cc(C)c(=O)[nH]c3=O)O2)cc1	13000		> 30			Metabolite_Notdetected	330	600		260		Stable	Metabolite_Notdetected	89	Not Active	Metabolite_Notdetected	Active			
CCCCCCCCCC(=O)c1ccc(COP(=O)(O)OP(=O)(O)OP(=O)(O)OC[C@H]2O[C@@H](n3cc(C)c(=O)[nH]c3=O)C[C@@H]2O)cc1	10000		> 30			Metabolite_Notdetected	6600	8800		> 10000		Stable			Not Active				98	Active
Cc1cn([C@H]2C=C[C@@H](COP(=O)(O)OP(=O)(O)OP(=O)(O)O)O2)c(=O)[nH]c1=O [STAVUDINE TRIPHOSPHATE]	> 100000						1050	400		> 100000							Active			
Cc1cn([C@H]2C=C[C@@H](CO)O2)c(=O)[nH]c1=O [STAVUDINE]							430	220		150000										

— ChEMBL document CHEMBL4699643, “γ-Ketobenzyl-Modified Nucleoside Triphosphate Prodrugs as Potential Antivirals” (J Med Chem, 2020)
